Results published in ChEMBL document CHEMBL1122264, “Synthesis and biological properties of thiophene ring analogues of mianserin” (J Med Chem, 1983).
Each block holds one compound with its values, some of them ahead of it. Calls of active or inactive are those of the source.

Columns and labels:
[1] = (§1) In vitro antihistamine activity, by activation of guinea pig cerebral cortex adenylate cyclase by histamine mediated by both H1 and H2 receptors
[2] = biological target: Histamine H2 receptor (Cavia porcellus, UniProt P47747); test: In vitro antihistamine activity by activation of 4-methylhistamine mediated by Histamine H2 receptor; assay type: functional
[3] = test system: Mus musculus; test: In vivo central presynaptic alpha-blockade using [3H]rauwolscine (injected iv 20 min later and the mice were sacrificed at 35 min); conditions: read-out: ID50
[4] = species on record: Mus musculus; test: Antidepressant potential (duration) by using the behavioral despair model; assay type: functional
[5] = test system: Rattus norvegicus; test: In vivo determination of MHPG-SO4 level in rat whole brain at a dose 30 mg/kg ip administration; assay type: functional; conditions: route intraperitoneal
How it was run: (§2)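 Rats were given the test agent or vehicle ip as a suspension in corn starch. They were killed 2 h later, and MHPG-SO₄ was measured in whole brain in μg/g ± SE and as % of vehicle control. Five rats were used per experiment.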

[6] = test system: Rattus norvegicus; test: In vivo determination of MHPG-SO4 level in rat whole brain at a dose 0 mg/kg ip administration; assay type: functional; conditions: route intraperitoneal; how it was run: as §2
[7] = test system: Rattus norvegicus; test: In vivo determination of MHPG-SO4 level in rat whole brain at a dose 30 mg/kg ip administration (5 rats); assay type: functional; conditions: route intraperitoneal; how it was run: as §2
[8] = as §1; assay type: functional, tissue-based, Cavia porcellus
How it was run: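 Adenylate cyclase preparation from guinea pig cerebral cortex, activated by histamine (acting via H1 + H2 receptors). Percent inhibition is measured in triplicate over a wide concentration range, and IC50 is calculated from those data. Psychoyos procedure.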

[9] = test system: Mus musculus; test: In vivo central presynaptic alpha-blockade using [3H]rauwolscine in mice (injected iv 20 min later and the mice were sacrificed at 35 min); assay type: functional; conditions: read-out: ID50 (the source's name)
How it was run: (§3)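 Mice get test drug or vehicle ip at zero time, then [3H]rauwolscine iv 20 min later, and are sacrificed at 35 min. Displacement is measured in mouse forebrain. […] ID50 and 95% confidence limits follow the Granat method.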

[10] = test system: Mus musculus; test: In vivo Antagonism (ip) of 0.1 mg/kg clonidine-induced analgesia (po) determined in phenylquinone-induced writhing assay at a dose of 30 mg/kg dose; the ratio is 4/10; assay type: functional, organism-based
How it was run: (§4)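 Male mice (18–22 g) receive the test substance ip, then clonidine 0.1 mg/kg po 30 min later. Phenylquinone is given ip 20 min after clonidine. Mice writhing 5–15 min after phenylquinone count as reactors. The result is the number of mice, out of n = 10 per experiment, in which clonidine analgesia is reversed.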

[11] = test system: Rattus norvegicus; test: In vivo determination of MHPG-SO4 level in rat whole brain at a dose 10 mg/kg intraperitoneal administration; assay type: functional
How it was run: (§5)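 Rats, five per experiment, receive test agent ip as a corn starch suspension and are sacrificed 2 h later. Whole-brain MHPG-SO4 (μg/g) is measured by the Meek and Neff procedure and expressed as a percentage of control, ± SE.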

[12] = test system: Rattus norvegicus; test: In vivo determination of MHPG-SO4 level in rat whole brain at a dose 20 mg/kg intraperitoneal administration; assay type: functional; how it was run: as §5
[13] = test system: Rattus norvegicus; test: In vivo determination of MHPG-SO4 level in rat whole brain at a dose 3 0 mg/kg ip administration; assay type: functional; conditions: route intraperitoneal; how it was run: as §5
[14] = test system: Rattus norvegicus; test: In vivo determination of MHPG-SO4 level in rat whole brain at a dose 0 mg/kg intraperitoneal administration; assay type: functional; how it was run: as §5
[15] = test system: Rattus norvegicus; test: In vivo determination of MHPG-SO4 level in rat whole brain at a dose 10 mg/kg ip administration (5 rats); assay type: functional; conditions: route intraperitoneal; how it was run: as §5
[16] = test system: Rattus norvegicus; test: In vivo determination of MHPG-SO4 level in rat whole brain at a dose 20 mg/kg ip administration (5 rats); assay type: functional; conditions: route intraperitoneal; how it was run: as §5
[17] = biological target: T1, Cerebral cortex alpha adrenergic receptor (Bos taurus, UniProt Q28838+P18130); test: In vitro binding affinity towards alpha-adrenoceptor of calf cortex membrane Site B using [3H]-clonidine
T1 sequence (Q28838 whole entry): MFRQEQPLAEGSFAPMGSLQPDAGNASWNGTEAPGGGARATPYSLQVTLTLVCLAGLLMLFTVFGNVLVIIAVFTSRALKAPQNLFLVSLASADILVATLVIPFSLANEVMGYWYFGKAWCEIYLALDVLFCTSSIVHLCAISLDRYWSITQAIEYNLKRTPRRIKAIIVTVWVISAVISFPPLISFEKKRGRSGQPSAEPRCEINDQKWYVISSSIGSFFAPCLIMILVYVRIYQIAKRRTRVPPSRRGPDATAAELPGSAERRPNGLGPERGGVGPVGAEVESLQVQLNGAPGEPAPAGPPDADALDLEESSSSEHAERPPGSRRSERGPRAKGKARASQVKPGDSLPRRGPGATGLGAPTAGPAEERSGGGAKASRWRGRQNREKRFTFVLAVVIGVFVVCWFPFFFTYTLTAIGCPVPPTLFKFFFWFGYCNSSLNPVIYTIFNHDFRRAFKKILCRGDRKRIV
T1 sequence (P18130 whole entry): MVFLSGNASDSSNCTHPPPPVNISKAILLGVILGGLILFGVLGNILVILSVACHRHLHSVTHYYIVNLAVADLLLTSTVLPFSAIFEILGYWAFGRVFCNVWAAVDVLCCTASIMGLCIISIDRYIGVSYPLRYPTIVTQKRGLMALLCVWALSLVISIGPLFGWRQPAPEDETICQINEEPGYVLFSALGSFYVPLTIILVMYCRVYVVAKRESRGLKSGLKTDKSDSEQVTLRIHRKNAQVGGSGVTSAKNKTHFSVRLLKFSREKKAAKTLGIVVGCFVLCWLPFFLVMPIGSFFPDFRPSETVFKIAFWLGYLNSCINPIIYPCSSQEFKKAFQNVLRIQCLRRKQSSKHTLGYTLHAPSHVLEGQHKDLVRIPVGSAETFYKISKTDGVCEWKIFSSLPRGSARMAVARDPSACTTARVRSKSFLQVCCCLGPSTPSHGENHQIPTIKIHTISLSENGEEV

[18] = biological target: Adrenergic receptor alpha; test: In vitro binding affinity towards alpha-adreno ceptor of rat forebrain using [3H]prazosin
How it was run: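 Rat forebrain membranes, [3H]prazosin binding by the Greengrass and Bremner procedure, with ascorbic acid omitted from the incubation medium. Drugs are tested in triplicate over a wide concentration range in a single experiment.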

[19] = biological target: T1, Cerebral cortex alpha adrenergic receptor; test: In vitro binding affinity towards alpha-adrenoceptor of calf cortex membrane Site A using [3H]clonidine
[20] = biological target: serotonin (5-HT) receptor (Bos taurus)
[21] = test system: Mus musculus; test: Central presynaptic alpha-blockade using [3H]rauwolscine (injected iv 20 min later and the mice were sacrificed at 35 min) (in vivo);value ranges between (1.2-5.9); assay type: functional; conditions: read-out: ID50 (the source's name); how it was run: as §3
[22] = test system: Mus musculus; test: In vivo Antagonism (ip) of 0.1 mg/kg clonidine-induced analgesia (po) determined in phenylquinone-induced writhing assay at 10 mg/kg dose; the ratio being 4/10; assay type: functional, organism-based; how it was run: as §4
[23] = biological target: serotonin (5-HT) receptor (Bos taurus); test: In vitro binding affinity of serotonin receptor by interacting with high affinity, [3H]serotonin from calf caudate nucleus

Histamine H2 receptor, sequence (P47747 whole entry): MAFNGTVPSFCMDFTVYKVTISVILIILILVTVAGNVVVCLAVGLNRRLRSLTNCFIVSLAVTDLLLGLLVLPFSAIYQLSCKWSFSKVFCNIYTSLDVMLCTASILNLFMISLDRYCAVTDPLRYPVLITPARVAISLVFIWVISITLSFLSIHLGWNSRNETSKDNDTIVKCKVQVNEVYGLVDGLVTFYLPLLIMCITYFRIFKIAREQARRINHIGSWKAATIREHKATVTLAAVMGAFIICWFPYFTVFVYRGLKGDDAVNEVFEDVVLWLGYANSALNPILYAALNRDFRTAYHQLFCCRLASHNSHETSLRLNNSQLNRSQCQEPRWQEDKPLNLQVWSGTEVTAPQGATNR

SMILES: CN1CCN2c3ccccc3Cc3ccccc3C2C1.Cl (stereo unspecified) [MIANSERIN HYDROCHLORIDE]
- IC50 [1]: 190 nM
- IC50 [2]: 3800 nM
- ED50 [3]: 3.7 mg/kg
- Duration [4]: 186 s
- MHPG SO4 [5]: 0.19 µg/g
- MHPG_SO4 [6]: 0.11 µg/g
- Control [7]: 180%

- IC50 [8]: 280 nM
- IC50 [2]: 19000 nM
- IC50 [17]: 3 nM
- IC50 [18]: 1400 nM
- IC50 [19]: 3 nM
- IC50 [20]: 500 nM
SMILES: CN1CCN2c3ccccc3Cc3ccsc3C2C1 (stereo unspecified)
- ED50 [9]: 3.3 mg/kg
- Duration [4]: 185 s
- Antagonism [10]: Partially active
- MHPG_SO4 [11]: 0.15 µg/g
- MHPG SO4 [12]: 0.21 µg/g
- MHPG SO4 [13]: 0.27 µg/g
- MHPG_SO4 [14]: 0.11 µg/g
- Control [15]: 136%
- Control [16]: 191%
- Control [7]: 245%

- IC50 [8]: 90 nM
- IC50 [2]: 7200 nM
- IC50 [17]: 3 nM
- IC50 [18]: 300 nM
- IC50 [19]: 2 nM
- IC50 [23]: 100 nM
SMILES: CN1CCN2c3ccccc3Cc3sccc3C2C1 (stereo unspecified)
- ED50 [21]: 2.7 mg/kg
- Antagonism [22]: Partially active
